Lmaj promast – Leishmania major promastigote growth inhibition. Leishmania major promastigotes, resazurin fluorescence viability. AID 1063. inhibition, % at 10 µM. hit rate 9% among 200,000;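 note: promastigotes grown with compound for 44 hours at 28 °C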
PKD1 kinase inh – blocks activity of human protein kinase D1; AID 797; PKD1 kinase fluorescence polarization assay; hit rate 0.056% among 200,000; inhibition, % (concentration not given with the values); Q15139
Wee1 degr inh – inhibitors of human Wee1 degradation; P30291; HeLa Luc-Wee1K328M stability, luciferase luminescence; 100% = proteasome inhibitor MG132 effect; reporter increase, % at 5 µM; hit rate 1.2% among 220,000;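 active = activation above the mean of all tested compounds plus 3 SD, set per screening run, cut at about 8.8% in these data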;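 note: cells exposed to compound for 20 h before luminescence read; 0% = DMSO alone and 100% = MG132 at 30 µM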
Arbovirus inh – arbovirus infection inhibition; AID 1251; arbovirus infection cell-based antiviral screen; inhibition, % at 10 µM; hit rate 0.37% among 200,000; in the data active = inhibition above about 30%
Rad51 HR inh – blocks human Rad51 in homologous recombination; Q06609; hRad51 DNA strand exchange, fluorescence dequenching; inhibition, % at 10 µM; hit rate 0.085% among 200,000;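 active = inhibition above 40% at the single screening dose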;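 note: 0% = DMSO control wells and 100% = blanks with heterologous ssDNA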
Target sequence (Q06609 whole entry, looked up): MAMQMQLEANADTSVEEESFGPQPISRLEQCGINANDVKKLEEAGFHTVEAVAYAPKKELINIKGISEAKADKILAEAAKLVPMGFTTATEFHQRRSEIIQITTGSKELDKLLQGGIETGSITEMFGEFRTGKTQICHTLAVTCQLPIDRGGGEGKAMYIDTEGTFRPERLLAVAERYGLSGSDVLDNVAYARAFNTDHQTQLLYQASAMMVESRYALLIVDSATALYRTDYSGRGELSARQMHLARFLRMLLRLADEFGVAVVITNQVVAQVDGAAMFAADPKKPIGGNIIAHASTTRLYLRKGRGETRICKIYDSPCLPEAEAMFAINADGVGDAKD
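material = hRad51 filaments on single-stranded DNA | reagent = Donor/quencher-labelled 47-bp dsDNA substrate | compound = 10 µM final, single point | schedule = strand-exchange reaction 15 min at room temperature | measured by = fluorescein emission 520 nm, excitation 485 nm | read-out basis = % inhibition versus plate control and blank means | benchmarks = plate controls and plate blanks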
CHOP inhibitor – blocks CHOP induction under ER stress. hit rate 3.8% among 220,000. AID 2732. inhibition, % at 10 µM. CHO-K1 CHOP-promoter luciferase, tunicamycin-induced, 15-18 h;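 active = compounds that reduced the stress-induced luciferase reporter signal by more than about 70% of percent inhibition, limit read from the data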;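 note: 0% = tunicamycin plus vehicle and 100% = wells without tunicamycin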
An asterisk follows results filed as active. An excerpt weighted towards active compounds, which were near 12% of everything screened. Cut-off read from the data, not from the text of the source, unless noted: active = inhibition above about 50%; inactive = the rest.

What do the screens show for `CCOC(=O)C(NCCOC)(NC(C)=O)C(F)(F)F` (stereo unspecified)?
Wee1 degr inh: 2.9; Rad51 HR inh: 1.2; CHOP inhibitor: 10.6

What do the screens show for `COc1cccc(/C=N/Nc2nc3ccccc3n3cnnc23)c1O`?
Lmaj promast: 75.7*; PKD1 kinase inh: 11.4; Wee1 degr inh: -2.2; Arbovirus inh: -14.6; Rad51 HR inh: -2.5; CHOP inhibitor: 34.2

What do the screens show for `COC(=O)C/C(C)=N/Nc1ccc(S(=O)(=O)N2CCCC2)cc1[N+](=O)[O-]`?
Lmaj promast: -4.7; PKD1 kinase inh: -6.6; Wee1 degr inh: 1.2; Arbovirus inh: 12.7; Rad51 HR inh: 3.9; CHOP inhibitor: -10.6

How did COC(=O)CSc1nc(C)cc(N2CCOCC2)n1 do in these assays?
Lmaj promast: -4.9; PKD1 kinase inh: 1.4; Wee1 degr inh: 0.2; Arbovirus inh: 5.0; CHOP inhibitor: 12.1

How did O=C1CN(C(=O)c2cc3ccccc3oc2=O)C(c2ccc(F)cc2)c2cc(F)ccc2N1 (stereo unspecified) do in these assays?
Lmaj promast: 16.4; PKD1 kinase inh: -7.6; Wee1 degr inh: 0.5; Arbovirus inh: -7.7; CHOP inhibitor: -14.4

Results for Cc1ccc(-n2nc(C)c(NC(=O)CCl)c2C)cc1C ?
Lmaj promast: 56.1*; PKD1 kinase inh: -4.6; Wee1 degr inh: 4.8; Arbovirus inh: 5.0; Rad51 HR inh: 15.4; CHOP inhibitor: -153.8

What do the screens show for `CCOc1cc(/C=N/O)ccc1OCc1ccc(C)cc1`?
Lmaj promast: 60.6*; PKD1 kinase inh: -5.8; Wee1 degr inh: 0.7; Arbovirus inh: -10.9; Rad51 HR inh: 2.8; CHOP inhibitor: 24.6

Results for OC1CCN(Cc2cccc(Oc3ccccc3)c2)CC1 ?
Lmaj promast: 100.2*; PKD1 kinase inh: 0.9; Wee1 degr inh: -0.9; Arbovirus inh: -7.3; Rad51 HR inh: -4.3; CHOP inhibitor: 11.8

How did COc1ccc(C(CNC(=O)COc2ccc(Br)cc2F)N2CCCC2)cc1 (stereo unspecified) do in these assays?
Lmaj promast: 25.1; PKD1 kinase inh: 5.4; Wee1 degr inh: 5.1; Arbovirus inh: -14.0; Rad51 HR inh: 0.5; CHOP inhibitor: 16.2

How did CCC(C)NCCCOc1ccc(C)cc1OC (stereo unspecified) do in these assays?
Lmaj promast: 0.6; PKD1 kinase inh: -7.8; Wee1 degr inh: 3.3; Arbovirus inh: 0.5; Rad51 HR inh: 2.5; CHOP inhibitor: 0.9

What do the screens show for `COc1cc(OC)c(NS(=O)(=O)c2cc(C(=O)OC(C)C(=O)NC3CC3)c(Cl)cc2Cl)cc1Cl` (stereo unspecified)?
Lmaj promast: 77.9*; PKD1 kinase inh: 3.5; Wee1 degr inh: 3.8; Arbovirus inh: 9.8; Rad51 HR inh: -7.0; CHOP inhibitor: 25.0

Results for O=C(O)CC1(CC(=O)Nc2ccc3c(c2)C(=O)OC3)CCCCC1 ?
Wee1 degr inh: -3.4; Rad51 HR inh: 15.5; CHOP inhibitor: -3.4

How did CCN(CC)c1ccc(NC(=O)Cn2ncc3c(C)n(Cc4ccccc4F)c(C)c3c2=O)c(C)c1 do in these assays?
Lmaj promast: -6.3; PKD1 kinase inh: -2.3; Wee1 degr inh: -1.1; Arbovirus inh: -9.8; Rad51 HR inh: -0.2; CHOP inhibitor: 0.3

Results for COc1ccc(Br)cc1CN1CCCC(C(=O)N2CCCCCC2)C1 (stereo unspecified) ?
Lmaj promast: 85.1*; PKD1 kinase inh: 6.7; Wee1 degr inh: 0.1; Arbovirus inh: 10.5; Rad51 HR inh: 2.5; CHOP inhibitor: 2.4

How did Cn1c(=O)c2c(nc(NCCO)n2C)n(C)c1=O do in these assays?
Lmaj promast: -3.2; PKD1 kinase inh: -13.1; Wee1 degr inh: 2.7; Arbovirus inh: 1.0; Rad51 HR inh: 4.7; CHOP inhibitor: -8.6

What do the screens show for `O=C1NCCCC2c3cc(O)c4ccccc4c3OC12N1CCCCC1` (stereo unspecified)?
Lmaj promast: 100.1*; PKD1 kinase inh: -3.6; Wee1 degr inh: -2.7; Arbovirus inh: -46.0; Rad51 HR inh: -1.8; CHOP inhibitor: -13.3

What do the screens show for `CN(CCCCCCCCC(=O)/C=N/O)Cc1ccccc1`?
Lmaj promast: 87.3*; PKD1 kinase inh: -5.7; Wee1 degr inh: -0.6; Arbovirus inh: 0.1; Rad51 HR inh: -1.1; CHOP inhibitor: 20.6

How did CCN(CC)S(=O)(=O)c1ccc(Cl)c(C(=O)NCc2ccccc2Cl)c1 do in these assays?
Lmaj promast: 98.6*; PKD1 kinase inh: -7.5; Wee1 degr inh: 0.5; Arbovirus inh: 1.6; Rad51 HR inh: -5.8; CHOP inhibitor: 0.7

Source: PubChem BioAssay (several laboratories)
